Reference: ChEMBL document CHEMBL1158040, “Biological activities and 3D QSAR studies of a series of Delisea pulchra (cf. fimbriata) derived natural products” (J Nat Prod, 2006)
pIC50: −log10 of the molar value. Converted amounts (≈) assume the structure as drawn. The source made the active and inactive calls. The rule behind the calls is not given here.

Tests used:
Lu1 = experiment: Cytotoxicity against human Lu1 cells; format: functional; conditions: read-out: ED50 (the source's name)
KB [1] = experiment: Cytotoxicity against human KB cells; format: functional; conditions: read-out: ED50 (the source's name)
KB [2] = experiment: Cytotoxicity against vinblastine-sensitive human KB cells; format: functional; conditions: read-out: ED50 (the source's name)
KB [3] = experiment: Cytotoxicity against vinblastine-resistant human KB cells; format: functional; conditions: read-out: ED50 (the source's name)
Method in brief: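 The vinblastine-resistant KB-V1 line was tested both with and without added vinblastine in the cultured tumour-cell cytotoxicity panel. Results are reported as ED50.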

LNCaP = experiment: Cytotoxicity against human LNCAP cells; format: functional; conditions: read-out: ED50 (the source's name)
ZR-75-1 = experiment: Cytotoxicity against human ZR-75-1 cells; format: functional; conditions: read-out: ED50 (the source's name)
Escherichia coli [4] = experiment: Antimicrobial activity against Escherichia coli at 10 ug; format: functional, organism-based
Method in brief: (§1)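 Direct bioautography: each compound is spotted onto TLC plates and the solvent evaporated. The test organism is then grown directly on the plate. Growth inhibition is scored at the spot as active (+) or very active (++). Where a number is given, it is the radius in mm of the inhibition zone around the spot.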

Escherichia coli [5] = experiment: Antimicrobial activity against Escherichia coli at 5 ug; format: functional, organism-based; method in brief: as §1
Escherichia coli [6] = experiment: Antimicrobial activity against Escherichia coli at 1 ug; format: functional, organism-based; method in brief: as §1
Escherichia coli [7] = experiment: Antimicrobial activity against Escherichia coli at 0.1 ug; format: functional, organism-based; method in brief: as §1
Micrococcus luteus [8] = experiment: Antimicrobial activity against Micrococcus luteus at 10 ug; format: functional, organism-based; method in brief: as §1
Micrococcus luteus [9] = experiment: Antimicrobial activity against Micrococcus luteus at 5 ug; format: functional, organism-based; method in brief: as §1
Micrococcus luteus [10] = experiment: Antimicrobial activity against Micrococcus luteus at 1 ug; format: functional, organism-based; method in brief: as §1
Micrococcus luteus [11] = experiment: Antimicrobial activity against Micrococcus luteus at 0.1 ug; format: functional, organism-based; method in brief: as §1
Bacillus subtilis [12] = experiment: Antimicrobial activity against Bacillus subtilis at 10 ug; format: functional, organism-based; method in brief: as §1
Bacillus subtilis [13] = experiment: Antimicrobial activity against Bacillus subtilis at 5 ug; format: functional, organism-based; method in brief: as §1
Bacillus subtilis [14] = experiment: Antimicrobial activity against Bacillus subtilis at 1 ug; format: functional, organism-based; method in brief: as §1
Bacillus subtilis [15] = experiment: Antimicrobial activity against Bacillus subtilis at 0.1 ug; format: functional, organism-based; method in brief: as §1
Penicillium oxalicum [16] = experiment: Antimicrobial activity against Penicillium oxalicum at 10 ug; format: functional; conditions: read-out: IZ; method in brief: as §1
Penicillium oxalicum [17] = experiment: Antimicrobial activity against Penicillium oxalicum at 5 ug; format: functional; conditions: read-out: IZ; method in brief: as §1
Penicillium oxalicum [18] = experiment: Antimicrobial activity against Penicillium oxalicum at 1 ug; format: functional; conditions: read-out: IZ; method in brief: as §1
Penicillium oxalicum [19] = experiment: Antimicrobial activity against Penicillium oxalicum at 0.1 ug; format: functional; conditions: read-out: IZ; method in brief: as §1
Plasmodium falciparum [20] = experiment: Antimalarial activity against chloroquine-sensitive Plasmodium falciparum D6; format: functional, organism-based
Method in brief: (§2)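 In vitro growth inhibition of Plasmodium falciparum clones D6 (chloroquine-sensitive) and W2 (chloroquine-resistant); IC50 reported in μg/mL.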

Plasmodium falciparum [21] = experiment: Antimalarial activity against chloroquine-resistant Plasmodium falciparum W2; format: functional, organism-based; method in brief: as §2
[22] = Selectivity index, ratio of IC50 for human KB cells to IC50 for Plasmodium falciparum D6; format: toxicity, cell-based; conditions: KB cells versus Plasmodium falciparum D6, read-out: Ratio IC50
Method in brief: (§3)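 Plasmodium falciparum clones were assayed in vitro: D6 (chloroquine-sensitive) and W2 (chloroquine-resistant). IC50 is in μg/mL. The selectivity index is the ratio of the antimalarial to the cytotoxic activity.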

[23] = biological target: Human immunodeficiency virus type 1 reverse transcriptase (Human immunodeficiency virus 1, UniProt Q72547); experiment: Inhibition of HIV1 RT at 200 uM
Method in brief: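 HIV-1 reverse transcriptase inhibition was measured in an ELISA-based system.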

[24] = Inhibition of TK assessed as residual activity at 200 ug/ml
Method in brief: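 The enzyme was tyrosine kinase p56lck, with test compounds at 200 μg/mL. The read-out is the remaining enzyme activity.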

Penicillium oxalicum [25] = experiment: Antimicrobial activity against Penicillium oxalicum at 0.01 ug; format: functional; method in brief: as §1
[26] = Selectivity index, ratio of IC50 for human KB cells to IC50 for Plasmodium falciparum W2; format: toxicity, cell-based; conditions: KB cells versus Plasmodium falciparum W2, read-out: Ratio IC50; method in brief: as §3

Row | Structure (SMILES) | EC50 (Lu1) [µg/mL] | EC50 (KB [1]) [µg/mL] | EC50 (KB [2]) [µg/mL] | EC50 (KB [3]) [µg/mL] | EC50 (LNCaP) [µg/mL] | EC50 (ZR-75-1) [µg/mL] | Activity (Escherichia coli [4]) | Activity (Escherichia coli [5]) | Activity (Escherichia coli [6]) | Activity (Escherichia coli [7]) | Activity (Micrococcus luteus [8]) | Activity (Micrococcus luteus [9]) | Activity (Micrococcus luteus [10]) | Activity (Micrococcus luteus [11]) | Activity (Bacillus subtilis [12]) | Activity (Bacillus subtilis [13]) | Activity (Bacillus subtilis [14]) | IC50 (Plasmodium falciparum [20]) [µg/mL] | IC50 (Plasmodium falciparum [21]) [µg/mL] | selectivity ratio [22] | other results
1 | CCC[C@@H](O)C1=C(Br)/C(=C/Cl)OC1=O | 1 (≈ 3.55 µM) | 0.4 (≈ 1.42 µM) | 1.2 (≈ 4.26 µM) | 1.4 (≈ 4.97 µM) | 3 (≈ 10.7 µM) | 0.4 (≈ 1.42 µM) | Active | Active | Active | Active | Active | Active | Active | inactive | Active | Active | Active | 5.9 (≈ 21 µM) | > 10 | < 1 | Activity (Bacillus subtilis [15]): inactive; zone of inhibition at 10 µg/disc (Penicillium oxalicum [16]): 22 mm; zone of inhibition at 5 µg/disc (Penicillium oxalicum [17]): 18 mm; zone of inhibition at 1 µg/disc (Penicillium oxalicum [18]): 14 mm; zone of inhibition at 0.1 µg/disc (Penicillium oxalicum [19]): 6 mm; pIC50 [23]: 3.15; Activity [24]: 1.9%
2 | CCC[C@@H](O)C1=C(Br)/C(=C/I)OC1=O | 1.3 (≈ 3.49 µM) | 0.4 (≈ 1.07 µM) | 4.1 (≈ 11 µM) | 0.3 (≈ 0.804 µM) | < 0.1 | 0.3 (≈ 0.804 µM) | Active | Active | Active | inactive | Active | Active | Active | inactive | Active | Active | inactive | 6.8 (≈ 18.2 µM) | > 10 | < 1 | Activity (Bacillus subtilis [15]): inactive; zone of inhibition at 10 µg/disc (Penicillium oxalicum [16]): 20 mm; zone of inhibition at 5 µg/disc (Penicillium oxalicum [17]): 18 mm; zone of inhibition at 1 µg/disc (Penicillium oxalicum [18]): 12 mm; zone of inhibition at 0.1 µg/disc (Penicillium oxalicum [19]): 4 mm; pIC50 [23]: 3.15; Activity [24]: 4.2%
3 | CCC[C@@H](O)C1=C(Br)C(=C(Br)Br)OC1=O | 1.7 (≈ 4.2 µM) | 0.5 (≈ 1.23 µM) | 0.6 (≈ 1.48 µM) | 9.5 (≈ 23.5 µM) | 6.7 (≈ 16.5 µM) | 0.3 (≈ 0.741 µM) | Active | Active | inactive | inactive | Active | Active | Active | Active | Active | Active | Active | 2.8 (≈ 6.92 µM) | > 10 | < 1 | zone of inhibition at 10 µg/disc (Penicillium oxalicum [16]): 20 mm; zone of inhibition at 5 µg/disc (Penicillium oxalicum [17]): 23 mm; zone of inhibition at 1 µg/disc (Penicillium oxalicum [18]): 17 mm; pIC50 [23]: 3.15; Activity [24]: 4.5%; zone of inhibition at 0.01 µg/disc (Penicillium oxalicum [25]; read-out: IZ): 4 mm
4 | CCC[C@@H](OC(C)=O)C1=C(Br)/C(=C/I)OC1=O | 1.5 (≈ 3.61 µM) | 0.1 (≈ 0.241 µM) | 3.6 (≈ 8.67 µM) | 0.2 (≈ 0.482 µM) | 2 (≈ 4.82 µM) | < 0.1 | Active | Active | inactive | inactive | Active | Active | Active | Active | Active | Active | Active | 4.6 (≈ 11.1 µM) | > 10 | < 1 | Activity (Bacillus subtilis [15]): inactive; zone of inhibition at 10 µg/disc (Penicillium oxalicum [16]): 17 mm; zone of inhibition at 5 µg/disc (Penicillium oxalicum [17]): 21 mm; zone of inhibition at 1 µg/disc (Penicillium oxalicum [18]): 9 mm; zone of inhibition at 0.1 µg/disc (Penicillium oxalicum [19]): 6 mm; pIC50 [23]: 3.15; Activity (Penicillium oxalicum [25]): inactive
5 | OC(c1cc(C(F)(F)F)nc2c(C(F)(F)F)cccc12)C1CCCCN1 (configuration not stated) [MEFLOQUINE] |  | 3.5 (≈ 9.25 µM) |  |  |  |  |  |  |  |  |  |  |  |  |  |  |  | 0.005 (≈ 0.0132 µM) | 0.001 (≈ 0.00264 µM) | 710 | selectivity ratio [26]: 4380
6 | C=C[C@H]1CN2CC[C@H]1C[C@H]2[C@H](O)c1ccnc2ccc(OC)cc12 [QUININE] |  | > 20 |  |  |  |  |  |  |  |  |  |  |  |  |  |  |  | 0.011 (≈ 0.0339 µM) | 0.029 (≈ 0.0894 µM) | > 1830 | selectivity ratio [26]: > 700
